Measured values: ChEMBL document CHEMBL4480426, “Novel multi-target directed ligands based on annelated xanthine scaffold with aromatic substituents acting on adenosine receptor and monoamine oxidase B. Synthesis, in vitro and in silico studies” (Bioorg Med Chem, 2019)

Key:
[1] = Antioxidant activity assessed as increase in total ferric ion reducing activity at 1000 uM using FeCl3.6H2O and TPTZ incubated for 10 mins under dark condition by FRAP assay relative to control; type: functional; set-up: scale not given: the % may be the effect or the level left
In short: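 FRAP reagent made by mixing 10 parts 300 mM acetate buffer pH 3.6, 1 part 10 mM TPTZ in 40 mM HCl and 1 part 20 mM FeCl3·6H2O. Reagent mixed with compound solution, 10 min at room temperature in the dark. Ferrous-TPTZ complex read at 593 nm. Result is absorbance increase versus solvent sample. FeSO4·7H2O standard curve, 37.5–1200 μM.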

[2] = target: T1, Amine oxidase [flavin-containing] B (Homo sapiens, UniProt P27338); experiment: Inhibition of recombinant human MAOB expressed in baculovirus infected BTI insect cells at 1 to 100 uM using p-tyramine as substrate preincubated for 30 mins followed by substrate addition and measured over 45 mins by horseradish peroxidase-Amplex Red-coupled fluorometric assay relative to control; conditions: 0.75 h
T1 sequence (P27338 whole entry): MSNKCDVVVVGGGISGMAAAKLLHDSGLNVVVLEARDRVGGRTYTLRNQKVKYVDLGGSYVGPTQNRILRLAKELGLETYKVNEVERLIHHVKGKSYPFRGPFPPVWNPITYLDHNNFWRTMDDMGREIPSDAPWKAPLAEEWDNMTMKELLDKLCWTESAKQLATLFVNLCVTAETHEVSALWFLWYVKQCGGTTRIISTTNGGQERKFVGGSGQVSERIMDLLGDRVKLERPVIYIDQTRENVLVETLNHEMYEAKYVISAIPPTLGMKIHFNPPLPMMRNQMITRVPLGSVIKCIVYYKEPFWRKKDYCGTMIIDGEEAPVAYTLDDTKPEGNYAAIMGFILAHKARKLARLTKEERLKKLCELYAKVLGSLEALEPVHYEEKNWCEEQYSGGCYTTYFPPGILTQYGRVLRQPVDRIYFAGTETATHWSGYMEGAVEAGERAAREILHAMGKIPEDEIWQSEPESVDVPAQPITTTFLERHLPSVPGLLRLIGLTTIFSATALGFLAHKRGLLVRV
In short: (§1)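 Human recombinant MAO-A or MAO-B enzyme. Activity detected fluorometrically with the Amplex Red monoamine oxidase assay.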

Adenosine receptor A2a [3] = target: T2, Adenosine receptor A2a (Homo sapiens, UniProt P29274); experiment: Displacement of [3H]MSX2 from recombinant human adenosine A2a receptor expressed in HEK293 cells; type: cell-based
T2 sequence (P29274 whole entry): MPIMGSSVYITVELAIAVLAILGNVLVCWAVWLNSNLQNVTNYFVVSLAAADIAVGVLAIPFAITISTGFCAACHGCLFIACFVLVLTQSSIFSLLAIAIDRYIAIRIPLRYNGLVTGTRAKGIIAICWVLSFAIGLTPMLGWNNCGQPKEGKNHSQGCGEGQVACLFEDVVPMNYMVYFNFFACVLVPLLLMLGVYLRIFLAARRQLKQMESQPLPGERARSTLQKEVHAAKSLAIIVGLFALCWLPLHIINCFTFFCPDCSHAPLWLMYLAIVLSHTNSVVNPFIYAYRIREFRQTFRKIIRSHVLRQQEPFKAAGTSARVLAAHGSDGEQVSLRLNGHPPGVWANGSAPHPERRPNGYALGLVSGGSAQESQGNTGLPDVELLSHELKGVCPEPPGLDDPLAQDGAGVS

Adenosine receptor A1 [4] = target: T3, Adenosine receptor A1 (Rattus norvegicus, UniProt P25099); experiment: Displacement of [3H]CCPA from adenosine A1 receptor in rat brain cortical membranes; type: cell membranes
T3 sequence (P25099 whole entry): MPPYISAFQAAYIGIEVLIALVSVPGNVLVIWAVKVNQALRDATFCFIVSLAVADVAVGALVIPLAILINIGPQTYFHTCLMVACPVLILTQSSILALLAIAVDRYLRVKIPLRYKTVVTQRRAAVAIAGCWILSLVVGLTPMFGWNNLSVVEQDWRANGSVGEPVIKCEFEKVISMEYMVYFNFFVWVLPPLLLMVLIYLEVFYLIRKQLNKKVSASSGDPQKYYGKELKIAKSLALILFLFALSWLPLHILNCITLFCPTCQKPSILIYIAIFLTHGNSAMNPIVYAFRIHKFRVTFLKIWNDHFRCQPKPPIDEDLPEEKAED

Adenosine receptor A2b = target: T4, Adenosine receptor A2b (Homo sapiens, UniProt P29275); experiment: Displacement of [3H]PSB603 from recombinant human adenosine A2b receptor expressed in HEK293 cells; type: cell-based
T4 sequence (P29275 whole entry): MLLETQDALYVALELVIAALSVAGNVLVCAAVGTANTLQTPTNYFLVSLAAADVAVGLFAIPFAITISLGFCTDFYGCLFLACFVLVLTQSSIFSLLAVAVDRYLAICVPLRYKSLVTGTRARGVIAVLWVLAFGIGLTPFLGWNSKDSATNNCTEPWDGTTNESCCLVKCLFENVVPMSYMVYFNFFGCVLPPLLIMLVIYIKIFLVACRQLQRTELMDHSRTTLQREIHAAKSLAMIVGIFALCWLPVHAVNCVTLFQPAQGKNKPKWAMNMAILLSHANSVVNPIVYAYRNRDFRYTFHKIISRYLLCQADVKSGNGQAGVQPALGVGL

Adenosine receptor A3 = target: T5, Adenosine receptor A3 (Homo sapiens, UniProt P0DMS8); experiment: Displacement of [3H]PSB11 from recombinant human adenosine A3 receptor expressed in CHO cells; type: cell-based
T5 sequence (P0DMS8 whole entry): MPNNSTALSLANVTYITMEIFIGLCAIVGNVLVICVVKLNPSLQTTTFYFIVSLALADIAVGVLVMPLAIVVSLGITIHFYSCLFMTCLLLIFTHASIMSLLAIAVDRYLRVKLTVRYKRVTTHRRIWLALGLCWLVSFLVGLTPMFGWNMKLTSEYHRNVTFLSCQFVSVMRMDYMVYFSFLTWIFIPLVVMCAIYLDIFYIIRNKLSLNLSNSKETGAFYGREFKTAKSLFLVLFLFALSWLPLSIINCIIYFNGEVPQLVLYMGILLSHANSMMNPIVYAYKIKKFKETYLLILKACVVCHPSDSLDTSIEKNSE

[5] = target: T1, Amine oxidase [flavin-containing] B; experiment: Inhibition of recombinant human MAOB expressed in baculovirus infected BTI insect cells using p-tyramine as substrate preincubated for 30 mins followed by substrate addition and measured over 45 mins by horseradish peroxidase-Amplex Red-coupled fluorometric assay; in short: as §1
[6] = target: T6, Adenosine receptor A1 (Homo sapiens) (UniProt P30542); experiment: Displacement of [3H]CCPA from recombinant human adenosine A1 receptor expressed in CHO cells at 1 uM relative to control; type: cell-based
T6 sequence (whole entry): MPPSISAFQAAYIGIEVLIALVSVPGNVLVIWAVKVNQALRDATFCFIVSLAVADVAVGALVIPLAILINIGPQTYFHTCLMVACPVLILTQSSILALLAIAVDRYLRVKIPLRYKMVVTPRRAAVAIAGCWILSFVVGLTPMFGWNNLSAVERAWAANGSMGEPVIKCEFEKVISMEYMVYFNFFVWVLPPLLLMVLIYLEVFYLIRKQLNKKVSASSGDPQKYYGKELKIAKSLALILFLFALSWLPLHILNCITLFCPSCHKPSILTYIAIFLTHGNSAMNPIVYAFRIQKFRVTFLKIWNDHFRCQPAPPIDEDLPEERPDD
In short: (§2)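 Purchased membranes of CHO cells expressing human A1 ([3H]CCPA) or human A3 ([3H]PSB-11). A single high compound concentration is screened first; for potent compounds, full inhibition curves spanning 3 orders of magnitude. At least three independent experiments.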

[7] = target: T7, Adenosine receptor A2b (Homo sapiens) (UniProt P29275); experiment: Displacement of [3H]PSB603 from recombinant human adenosine A2b receptor expressed in HEK293 cells at 1 uM relative to control; type: cell-based
T7 sequence (whole entry): T4 sequence (P29275 whole entry)
In short: (§3)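 Purchased membranes of HEK cells expressing human A2A ([3H]MSX-2) or human A2B ([3H]PSB-603). A single high compound concentration is screened first; for potent compounds, full inhibition curves spanning 3 orders of magnitude. At least three independent experiments.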

Adenosine receptor A2a [8] = target: T2, Adenosine receptor A2a; experiment: Displacement of [3H]MSX2 from recombinant human adenosine A2a receptor expressed in HEK293 cells at 1 uM relative to control; type: cell-based; in short: as §3
[9] = target: T8, Amine oxidase [flavin-containing] A (Homo sapiens, UniProt P21397); experiment: Inhibition of recombinant human MAOA expressed in baculovirus infected BTI insect cells at 1 to 100 uM using p-tyramine as substrate preincubated for 30 mins followed by substrate addition and measured over 45 mins by horseradish peroxidase-Amplex Red-coupled fluorometric assay relative to control; conditions: 0.75 h; in short: as §1
T8 sequence (P21397 whole entry): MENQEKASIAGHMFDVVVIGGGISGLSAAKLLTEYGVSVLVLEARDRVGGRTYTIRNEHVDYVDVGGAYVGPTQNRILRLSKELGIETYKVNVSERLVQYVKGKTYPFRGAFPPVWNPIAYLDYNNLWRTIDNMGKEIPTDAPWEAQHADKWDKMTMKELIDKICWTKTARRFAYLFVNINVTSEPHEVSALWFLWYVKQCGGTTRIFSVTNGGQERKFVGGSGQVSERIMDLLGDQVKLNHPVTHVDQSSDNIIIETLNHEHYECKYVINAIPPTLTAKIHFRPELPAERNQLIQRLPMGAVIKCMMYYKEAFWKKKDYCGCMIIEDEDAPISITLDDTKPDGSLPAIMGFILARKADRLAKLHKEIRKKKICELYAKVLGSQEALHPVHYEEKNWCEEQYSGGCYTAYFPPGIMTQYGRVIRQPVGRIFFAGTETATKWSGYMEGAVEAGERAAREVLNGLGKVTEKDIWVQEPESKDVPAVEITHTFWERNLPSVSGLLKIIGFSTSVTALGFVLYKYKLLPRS

Adenosine receptor A1 [10] = target: T9, Adenosine receptor A1 (Homo sapiens, UniProt P30542); experiment: Displacement of [3H]CCPA from recombinant human adenosine A1 receptor expressed in CHO cells; type: cell-based
T9 sequence (P30542 whole entry): T6 sequence (whole entry)

[11] = target: T10, Adenosine receptor A3 (Homo sapiens) (UniProt P0DMS8); experiment: Displacement of [3H]PSB11 from recombinant human adenosine A3 receptor expressed in CHO cells at 1 uM relative to control; type: cell-based; in short: as §2
T10 sequence (whole entry): T5 sequence (P0DMS8 whole entry)

[12] = target: T8, Amine oxidase [flavin-containing] A; experiment: Inhibition of recombinant human MAOA expressed in baculovirus infected BTI insect cells using p-tyramine as substrate preincubated for 30 mins followed by substrate addition and measured over 45 mins by horseradish peroxidase-Amplex Red-coupled fluorometric assay; in short: as §1

inhibition (INH) [2]	Ki (Adenosine receptor A2a [3])	Ki (Adenosine receptor A1 [4])	Ki (Adenosine receptor A2b)	Ki (Adenosine receptor A3)	IC50 [5]	inhibition [6]	inhibition [7]	inhibition (Adenosine receptor A2a [8])	inhibition (INH) [9]	Ki (Adenosine receptor A1 [10])	inhibition [11]	IC50 [12]	Compound	Activity [1]
–	–	–	–	–	–	–	–	–	–	–	–	–	O=C1O[C@H]([C@@H](O)CO)C(O)=C1O	100%
24%	> 1000 nM	> 1000 nM	> 1000 nM	> 1000 nM	> 1000 nM	–	–	–	–	–	–	–	Cn1c(=O)c2c(nc3n2CCCN3Cc2cc(F)c(F)c(F)c2)n(C)c1=O	–
–	> 1000 nM	–	> 1000 nM	> 1000 nM	515 nM	1%	22%	29%	-2%	> 1000 nM	11%	> 1000 nM	Cn1c(=O)c2c(nc3n2CCN3Cc2ccc(Cl)c(Cl)c2)n(C)c1=O	–
4%	> 1000 nM	> 1000 nM	> 1000 nM	> 1000 nM	> 1000 nM	–	–	–	–	–	–	–	Cn1c(=O)c2c(nc3n2CCCN3CCc2ccncc2)n(C)c1=O	–
40%	1020 nM	1410 nM	> 1000 nM	> 1000 nM	> 1000 nM	–	–	–	–	–	–	–	Cc1ccccc1CN1CCCn2c1nc1c2c(=O)n(C)c(=O)n1C	–
42%	> 1000 nM	–	> 1000 nM	> 1000 nM	> 1000 nM	23%	21%	42%	16%	> 1000 nM	30%	> 1000 nM	Cn1c(=O)c2c(nc3n2CCN3Cc2ccc(Cl)cc2)n(C)c1=O	–
–	> 1000 nM	–	> 1000 nM	> 1000 nM	177 nM	6%	2%	30%	6%	> 1000 nM	1%	> 1000 nM	Cn1c(=O)c2c(nc3n2CCN3Cc2ccc(F)c(Br)c2)n(C)c1=O	–
